Assay results from ChEMBL document CHEMBL1123155, “Synthesis and inhibition of human acrosin and trypsin and acute toxicity of aryl 4-guanidinobenzoates” (J Med Chem, 1986).

Legend:
Acrosin = Acrosin (Homo sapiens, UniProt P10323); experiment: Inhibition of human acrosin and control activity being 11.3 umol/min/mg; settings: read-out: I50
Serine protease 1 = Serine protease 1 (Homo sapiens, UniProt P07477); experiment: Inhibition of human trypsin and the control activity being 7.3 umol/min/mg; settings: read-out: I50
Chain of Serine protease 1 (P07477 whole entry): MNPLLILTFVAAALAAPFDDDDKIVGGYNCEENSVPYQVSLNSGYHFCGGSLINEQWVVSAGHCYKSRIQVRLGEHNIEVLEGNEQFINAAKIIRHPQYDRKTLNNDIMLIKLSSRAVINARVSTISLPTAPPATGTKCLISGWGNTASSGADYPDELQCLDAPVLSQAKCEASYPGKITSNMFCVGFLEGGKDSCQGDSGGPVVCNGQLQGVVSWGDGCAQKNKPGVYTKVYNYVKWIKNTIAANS

[1] = Lethal dose that produces death in 50% of mice within 24 hr after acute treatment; type: toxicity, organism-based; settings: mouse, in vivo
Summary of the method: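 Mature male Swiss Webster albino mice, minimum body weight 25 g; compounds suspended in 5% gum acacia and given as a single intraperitoneal injection at 0.1 mL/10 g body weight. Deaths scored within 24 h. LD50 taken from dose-response curves by the Litchfield and Wilcoxon method, with 95% confidence limits.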

Chain of Acrosin (P10323 20-42 limits assumed): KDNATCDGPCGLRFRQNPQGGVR
Chain of Acrosin (P10323 43-343 limits assumed): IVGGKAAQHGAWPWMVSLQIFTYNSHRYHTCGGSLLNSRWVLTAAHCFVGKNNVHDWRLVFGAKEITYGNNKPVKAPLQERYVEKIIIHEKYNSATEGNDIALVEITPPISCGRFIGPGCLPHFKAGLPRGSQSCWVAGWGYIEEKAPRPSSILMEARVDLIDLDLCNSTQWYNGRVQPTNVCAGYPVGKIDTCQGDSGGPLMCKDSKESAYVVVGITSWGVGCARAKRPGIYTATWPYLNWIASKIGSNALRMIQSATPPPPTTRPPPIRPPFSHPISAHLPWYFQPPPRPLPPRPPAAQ

CC(C)(C)c1ccc(OC(=O)c2ccc(NC(=N)N)cc2)cc1
IC50 (Acrosin): 28.5 nM | IC50 (Serine protease 1): 17.1 nM

CCCCOc1ccc(OC(=O)c2ccc(NC(=N)N)cc2)cc1
IC50 (Acrosin): 11.4 nM | IC50 (Serine protease 1): 22.3 nM

COc1ccc(OC(=O)c2ccc(NC(=N)N)cc2)cc1
IC50 (Acrosin): 16.3 nM | IC50 (Serine protease 1): 19 nM

COc1ccccc1OC(=O)c1ccc(NC(=N)N)cc1
IC50 (Acrosin): 27.3 nM | IC50 (Serine protease 1): 87.6 nM

COC(=O)c1ccccc1OC(=O)c1ccc(NC(=N)N)cc1
IC50 (Acrosin): 12.9 nM | IC50 (Serine protease 1): 65 nM | LD50 at 24 h [1]: 750 mg/kg

CC(C)c1ccc(OC(=O)c2ccc(NC(=N)N)cc2)cc1
IC50 (Acrosin): 6.6 nM | IC50 (Serine protease 1): 17.2 nM

Cc1ccc(C(C)C)c(OC(=O)c2ccc(NC(=N)N)cc2)c1.Cc1ccc(S(=O)(=O)O)cc1
IC50 (Acrosin): 300 nM | IC50 (Serine protease 1): 500 nM | LD50 at 24 h [1]: > 2000 mg/kg

C=CCc1ccc(OC(=O)c2ccc(NC(=N)N)cc2)c(OC)c1
IC50 (Acrosin): 13.7 nM | IC50 (Serine protease 1): 8.4 nM | LD50 at 24 h [1]: 870 mg/kg

N=C(N)Nc1ccc(C(=O)Oc2ccccc2)cc1
IC50 (Acrosin): 5.6 nM | IC50 (Serine protease 1): 23.4 nM

N=C(N)Nc1ccc(C(=O)Oc2cccc(C(F)(F)F)c2)cc1
IC50 (Acrosin): 38.5 nM | IC50 (Serine protease 1): 92.2 nM

Cc1ccc(OC(=O)c2ccc(NC(=N)N)cc2)cc1
IC50 (Acrosin): 3.3 nM | IC50 (Serine protease 1): 19.5 nM

N#Cc1ccc(OC(=O)c2ccc(NC(=N)N)cc2)cc1
IC50 (Acrosin): 1.2 nM | IC50 (Serine protease 1): 1.6 nM

N=C(N)Nc1ccc(C(=O)Oc2ccc(C(F)(F)F)cc2)cc1
IC50 (Acrosin): 33 nM | IC50 (Serine protease 1): 16.4 nM

N=C(N)Nc1ccc(C(=O)Oc2ccc(Cl)cc2)cc1
IC50 (Acrosin): 3 nM | IC50 (Serine protease 1): 8.2 nM

COc1cccc(OC(=O)c2ccc(NC(=N)N)cc2)c1
IC50 (Acrosin): 17.6 nM | IC50 (Serine protease 1): 16.5 nM

N=C(N)Nc1ccc(C(=O)Oc2ccc(Br)cc2)cc1
IC50 (Acrosin): 3.5 nM | IC50 (Serine protease 1): 3.9 nM

CCCCCCc1ccc(OC(=O)c2ccc(NC(=N)N)cc2)cc1O
IC50 (Acrosin): 99.7 nM | IC50 (Serine protease 1): 18.5 nM | LD50 at 24 h [1]: 620 mg/kg

CC(=O)Nc1ccc(OC(=O)c2ccc(NC(=N)N)cc2)cc1.Cl
IC50 (Acrosin): 8 nM | IC50 (Serine protease 1): 23.7 nM | LD50 at 24 h [1]: 850 mg/kg

CCOC(=O)c1ccc(OC(=O)c2ccc(NC(=N)N)cc2)cc1.Cl
IC50 (Acrosin): 9.3 nM | IC50 (Serine protease 1): 1.6 nM | LD50 at 24 h [1]: 300 mg/kg

COC(=O)c1cccc(OC(=O)c2ccc(NC(=N)N)cc2)c1
IC50 (Acrosin): 5.4 nM | IC50 (Serine protease 1): 27.1 nM

N#Cc1cccc(OC(=O)c2ccc(NC(=N)N)cc2)c1
IC50 (Acrosin): 7.2 nM | IC50 (Serine protease 1): 3.8 nM

Cl.N=C(N)Nc1ccc(C(=O)Oc2cccc3cccnc23)cc1
IC50 (Acrosin): 19.8 nM | IC50 (Serine protease 1): 27.7 nM | LD50 at 24 h [1]: 240 mg/kg

Cl.N=C(N)Nc1ccc(C(=O)Oc2ccccc2C(N)=O)cc1
IC50 (Acrosin): 300 nM | IC50 (Serine protease 1): 300 nM | LD50 at 24 h [1]: > 1000 mg/kg

COC(=O)c1ccc(OC(=O)c2ccc(NC(=N)N)cc2)cc1.Cl
IC50 (Acrosin): 0.67 nM | IC50 (Serine protease 1): 1.5 nM | LD50 at 24 h [1]: 235 mg/kg
